Consider two compounds from ChEMBL document CHEMBL5649170, “Sustained microglial depletion with CSF1R inhibitor impairs parenchymal plaque development in an Alzheimer's disease model” (Nat Commun, 2019).

The source made the active and inactive calls.

Series [1] in a line: Drug concentration in wildtype mouse plasma at 600 ppm administered as rodent chow starting from 1.5 months and measured after 5 months. Format: ADME, cell-free. The settings on record: route po, time 3.5 months. Summed up: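 WT or 5xFAD mice were fed PLX3397 in AIN-76A chow at 600 ppm or 75 ppm from 1.5 to 5 months of age. Terminal brain and plasma drug concentrations were determined at study end.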

Series [2] has as its target Tyrosine-protein kinase ABL2 (Homo sapiens, UniProt P42684). Kind of series: Inhibition of ABL2 (unknown origin).
Series [3] deals with Calcium/calmodulin-dependent protein kinase type 1 (Homo sapiens, UniProt Q14012). As to the kind of experiment: Inhibition of CAMK1 (unknown origin).
Series [4] deals with Casein kinase I isoform gamma-2 (Homo sapiens, UniProt P78368). Kind of series: Inhibition of CSNK1G2 (unknown origin).
Series [5] deals with Ephrin type-A receptor 5 (Homo sapiens, UniProt P54756). As to the kind of experiment: Inhibition of EPHA5 (unknown origin).
The target of series [6] is G protein-coupled receptor kinase 5 (Homo sapiens, UniProt P34947). As to the kind of experiment: Inhibition of GRK5 (unknown origin).
Series [7] concerns the target Insulin receptor (Homo sapiens, UniProt P06213). As to the kind of experiment: Inhibition of INSR (unknown origin).
Series [8] deals with Mitogen-activated protein kinase kinase kinase kinase 2 (Homo sapiens, UniProt Q12851). As to the kind of experiment: Inhibition of MAP4K2 (unknown origin).
Mitogen-activated protein kinase kinase kinase kinase 2, sequence (Q12851 whole entry): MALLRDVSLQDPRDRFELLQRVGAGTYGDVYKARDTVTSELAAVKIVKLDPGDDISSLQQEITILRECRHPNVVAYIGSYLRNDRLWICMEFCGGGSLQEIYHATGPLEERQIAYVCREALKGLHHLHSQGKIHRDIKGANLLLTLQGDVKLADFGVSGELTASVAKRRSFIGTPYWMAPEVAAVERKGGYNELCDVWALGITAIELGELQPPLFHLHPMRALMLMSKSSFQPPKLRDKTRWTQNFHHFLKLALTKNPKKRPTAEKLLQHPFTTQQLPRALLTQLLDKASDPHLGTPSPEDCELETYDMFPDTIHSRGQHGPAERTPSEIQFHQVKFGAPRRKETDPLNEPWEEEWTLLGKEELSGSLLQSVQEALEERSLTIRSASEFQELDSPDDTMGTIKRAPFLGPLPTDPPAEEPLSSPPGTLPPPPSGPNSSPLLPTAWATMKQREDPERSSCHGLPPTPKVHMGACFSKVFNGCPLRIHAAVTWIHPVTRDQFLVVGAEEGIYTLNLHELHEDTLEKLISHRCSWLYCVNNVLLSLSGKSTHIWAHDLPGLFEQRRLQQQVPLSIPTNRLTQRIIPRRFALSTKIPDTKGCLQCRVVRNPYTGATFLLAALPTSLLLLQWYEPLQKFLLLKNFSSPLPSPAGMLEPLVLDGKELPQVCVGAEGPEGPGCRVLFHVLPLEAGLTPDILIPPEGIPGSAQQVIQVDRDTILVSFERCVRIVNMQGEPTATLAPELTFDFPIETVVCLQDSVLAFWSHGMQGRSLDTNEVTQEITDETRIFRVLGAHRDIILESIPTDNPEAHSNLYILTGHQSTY
In series [9] the target is MAP kinase-activated protein kinase 3 (Homo sapiens, UniProt Q16644). As to the kind of experiment: Inhibition of MAPKAPK3 (unknown origin).
MAP kinase-activated protein kinase 3, sequence (Q16644 whole entry): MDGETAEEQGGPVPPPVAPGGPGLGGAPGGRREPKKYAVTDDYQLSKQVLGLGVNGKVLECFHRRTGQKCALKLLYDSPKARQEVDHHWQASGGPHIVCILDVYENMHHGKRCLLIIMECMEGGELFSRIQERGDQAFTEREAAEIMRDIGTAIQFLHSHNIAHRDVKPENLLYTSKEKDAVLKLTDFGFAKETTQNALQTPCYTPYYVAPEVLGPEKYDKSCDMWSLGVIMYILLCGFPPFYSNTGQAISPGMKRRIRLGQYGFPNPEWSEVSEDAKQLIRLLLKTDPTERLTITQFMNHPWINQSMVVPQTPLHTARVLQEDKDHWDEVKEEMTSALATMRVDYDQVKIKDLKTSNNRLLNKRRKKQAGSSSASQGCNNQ
For series [10], the target named is Serine/threonine-protein kinase Nek6 (Homo sapiens, UniProt Q9HC98). As to the kind of experiment: Inhibition of NEK6 (unknown origin).
Series [11] has as its target Serine/threonine-protein kinase PAK 4 (Homo sapiens, UniProt O96013). As to the kind of experiment: Inhibition of PAK4 (unknown origin).
The target in series [12] is Serine/threonine-protein kinase N1 (Homo sapiens, UniProt Q16512). As to the kind of experiment: Inhibition of PKN1 (unknown origin).
Serine/threonine-protein kinase N1, sequence (Q16512 whole entry): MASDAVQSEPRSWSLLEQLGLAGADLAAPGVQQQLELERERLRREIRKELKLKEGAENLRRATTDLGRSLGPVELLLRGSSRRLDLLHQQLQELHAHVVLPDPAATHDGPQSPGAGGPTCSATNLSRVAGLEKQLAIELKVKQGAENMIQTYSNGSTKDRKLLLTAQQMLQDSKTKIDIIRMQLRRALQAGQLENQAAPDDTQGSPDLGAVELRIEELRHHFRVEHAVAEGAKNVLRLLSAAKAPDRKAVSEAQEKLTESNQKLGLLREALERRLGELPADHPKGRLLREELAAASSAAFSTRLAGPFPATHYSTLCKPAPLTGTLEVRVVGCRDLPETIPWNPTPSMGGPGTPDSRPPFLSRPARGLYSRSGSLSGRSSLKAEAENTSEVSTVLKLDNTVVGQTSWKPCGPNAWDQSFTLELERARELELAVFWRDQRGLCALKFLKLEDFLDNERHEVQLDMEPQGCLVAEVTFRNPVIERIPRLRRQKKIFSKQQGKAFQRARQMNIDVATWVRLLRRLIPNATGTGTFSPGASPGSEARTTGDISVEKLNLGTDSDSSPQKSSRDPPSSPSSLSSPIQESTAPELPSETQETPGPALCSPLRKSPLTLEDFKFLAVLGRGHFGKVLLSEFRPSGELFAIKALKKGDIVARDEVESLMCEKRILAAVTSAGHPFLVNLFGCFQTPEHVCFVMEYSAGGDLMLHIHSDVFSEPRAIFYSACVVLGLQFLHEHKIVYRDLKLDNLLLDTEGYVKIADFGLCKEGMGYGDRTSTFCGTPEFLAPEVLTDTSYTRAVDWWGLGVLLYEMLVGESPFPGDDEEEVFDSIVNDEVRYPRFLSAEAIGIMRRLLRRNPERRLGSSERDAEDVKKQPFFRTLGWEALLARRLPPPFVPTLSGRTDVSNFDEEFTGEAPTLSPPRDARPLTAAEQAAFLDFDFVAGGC
For series [13], the target named is Protein kinase C eta type (Homo sapiens, UniProt P24723). As to the kind of experiment: Inhibition of PRKCH (unknown origin).
For series [14], the target named is Protein-tyrosine kinase 2-beta (Homo sapiens, UniProt Q14289). Kind of series: Inhibition of PTK2B (unknown origin).
Protein-tyrosine kinase 2-beta, sequence (Q14289 whole entry): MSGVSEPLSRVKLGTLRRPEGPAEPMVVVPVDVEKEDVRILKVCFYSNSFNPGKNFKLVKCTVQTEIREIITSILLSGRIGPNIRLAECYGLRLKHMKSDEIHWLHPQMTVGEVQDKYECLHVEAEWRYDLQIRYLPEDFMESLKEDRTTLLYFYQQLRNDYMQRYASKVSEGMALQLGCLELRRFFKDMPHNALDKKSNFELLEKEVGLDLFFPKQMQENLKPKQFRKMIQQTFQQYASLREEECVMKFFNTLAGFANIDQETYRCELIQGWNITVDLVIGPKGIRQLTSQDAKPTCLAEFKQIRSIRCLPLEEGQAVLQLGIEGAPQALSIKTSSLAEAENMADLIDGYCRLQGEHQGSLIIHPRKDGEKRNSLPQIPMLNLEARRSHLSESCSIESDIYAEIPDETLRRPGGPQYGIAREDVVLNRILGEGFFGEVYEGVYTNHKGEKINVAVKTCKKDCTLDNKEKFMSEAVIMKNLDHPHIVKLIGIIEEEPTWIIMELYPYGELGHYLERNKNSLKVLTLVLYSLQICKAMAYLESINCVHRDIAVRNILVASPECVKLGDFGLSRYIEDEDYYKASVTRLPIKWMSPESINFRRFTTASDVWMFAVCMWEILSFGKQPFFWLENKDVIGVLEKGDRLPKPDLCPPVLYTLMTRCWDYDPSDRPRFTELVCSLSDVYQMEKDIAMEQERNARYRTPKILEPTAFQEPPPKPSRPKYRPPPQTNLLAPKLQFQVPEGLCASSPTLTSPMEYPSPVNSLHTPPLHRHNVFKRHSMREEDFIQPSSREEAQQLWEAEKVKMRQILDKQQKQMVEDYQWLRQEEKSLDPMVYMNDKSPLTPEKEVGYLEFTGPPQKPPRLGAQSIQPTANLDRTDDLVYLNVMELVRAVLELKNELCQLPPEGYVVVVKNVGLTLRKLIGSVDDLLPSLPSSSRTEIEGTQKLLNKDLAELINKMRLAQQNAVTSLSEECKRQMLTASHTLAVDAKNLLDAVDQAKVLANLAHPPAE
The target in series [15] is Proto-oncogene tyrosine-protein kinase receptor Ret (Homo sapiens, UniProt P07949, V804L). As to the kind of experiment: Inhibition of RET V804L mutant (unknown origin).
Proto-oncogene tyrosine-protein kinase receptor Ret, sequence (P07949 29-1114 V804L limits assumed): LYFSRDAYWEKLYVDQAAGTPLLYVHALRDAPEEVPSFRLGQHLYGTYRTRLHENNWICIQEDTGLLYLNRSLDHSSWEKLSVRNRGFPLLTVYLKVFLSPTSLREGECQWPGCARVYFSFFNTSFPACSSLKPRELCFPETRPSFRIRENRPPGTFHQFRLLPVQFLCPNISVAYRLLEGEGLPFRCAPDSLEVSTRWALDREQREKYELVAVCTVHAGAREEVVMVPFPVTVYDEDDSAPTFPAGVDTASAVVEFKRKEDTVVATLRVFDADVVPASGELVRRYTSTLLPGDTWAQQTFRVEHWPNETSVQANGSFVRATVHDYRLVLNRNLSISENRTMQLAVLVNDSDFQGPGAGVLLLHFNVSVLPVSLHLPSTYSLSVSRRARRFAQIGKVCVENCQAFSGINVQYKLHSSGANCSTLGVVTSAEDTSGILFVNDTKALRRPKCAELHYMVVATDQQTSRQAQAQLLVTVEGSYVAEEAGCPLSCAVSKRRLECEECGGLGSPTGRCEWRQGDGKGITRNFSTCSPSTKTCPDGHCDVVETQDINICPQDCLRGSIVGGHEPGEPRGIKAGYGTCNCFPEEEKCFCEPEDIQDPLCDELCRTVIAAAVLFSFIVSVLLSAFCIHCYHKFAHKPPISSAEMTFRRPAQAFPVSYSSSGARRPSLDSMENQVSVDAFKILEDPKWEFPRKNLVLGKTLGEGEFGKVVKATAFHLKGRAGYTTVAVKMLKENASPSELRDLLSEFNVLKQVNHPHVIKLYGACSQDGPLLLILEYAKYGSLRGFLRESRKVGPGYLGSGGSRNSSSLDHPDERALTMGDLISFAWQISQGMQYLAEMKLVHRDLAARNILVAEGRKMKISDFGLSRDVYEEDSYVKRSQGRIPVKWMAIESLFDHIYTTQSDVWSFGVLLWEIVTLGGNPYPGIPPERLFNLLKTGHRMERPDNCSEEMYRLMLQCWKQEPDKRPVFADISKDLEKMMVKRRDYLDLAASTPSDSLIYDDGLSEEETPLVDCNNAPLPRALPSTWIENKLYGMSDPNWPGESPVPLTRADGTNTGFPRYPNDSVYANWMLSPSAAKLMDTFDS
In series [16] the target is Ribosomal protein S6 kinase alpha-6 (Homo sapiens, UniProt Q9UK32). Kind of series: Inhibition of RPS6KA6 (unknown origin).
A short description of series [17]: Volume of distribution at steady state in male rat at 1.13 mg/kg, iv administered as single dose. Format: ADME, organism-based. The settings on record: in vivo, read-out: Vdss.
Series [18] is described as follows: Half-life in female rat at 1.13 mg/kg, iv administered as single dose. Format: ADME, organism-based. Particulars: in vivo.
The nature of series [19]: Cmax in mouse at 45 mg/kg, po administered as single dose via gavage. The settings on record: in vivo. Format: ADME, organism-based.
Series [20] deals with Mus musculus. As to the kind of experiment: Antialzheimer activity in wildtype mouse assessed as number of Iba positive cells per FOV in thalamus at 1200 ppm administered as rodent chow starting from 1.5 months and measured after 4 months (reference value: 232 to 320). Format: functional. The settings on record: route po, time 2.5 months, 1825 h.
Series [21] can be described thus: Toxicity in wildtype mouse assessed as average speed at 1200 ppm administered as rodent chow for 10 to 24 weeks by Open field test (reference value: 0.044 to 0.09 meter/s). Particulars: in vivo, po, time 10-24 weeks.
For series [22], the system named is Mus musculus. As to the kind of experiment: Antialzheimer activity in 5XFAD mouse assessed as proportion of time spent freezing at 1200 ppm administered as rodent chow for 10 to 24 weeks by […] (reference value: 0.00 to 0.43). Format: functional. Particulars: route po, time 10-24 weeks.
Series [23] has as its system Mus musculus. As to the kind of experiment: Antialzheimer activity in 5XFAD mouse assessed as average plaque volume in retro spinal cortex at 1200 ppm administered as rodent chow starting from 1.5 months and measured after 7 months by Thio-S staining based confocal microscopic analysis (reference value: 1174.18 to 2460.96 microm3). Particulars: route po, time 5.5 months, 4015 h. Format: functional.

Series [24] has as its system Mus musculus. As to the kind of experiment: Effect on APP processing pathway in wildtype mouse assessed as C99 protein signal intensity in cortex at 1200 ppm administered as rodent starting from 1.5 months and measured after 7 months (reference value: 8.282 to 87.456 %). Format: functional. The settings on record: route po, time 5.5 months, 4015 h.
Series [25] is described as follows: Effect on Cx3cr1 gene expression in 5XFAD mouse thalamus at 1200 ppm administered as rodent chow starting from 1.5 months and measured after 7 months by RNA-Seq analysis (reference value: 15.006 to 17.756 RPKM). Format: functional. Particulars: route po, time 5.5 months, 4015 h.
Series [26] in a line: Effect on Siglech gene expression in wild type mouse cortex at 1200 ppm administered as rodent chow starting from 1.5 months and measured after 7 months by RNA-Seq analysis (reference value: 3.777 to 4.267 RPKM). Particulars: route po, time 5.5 months, 4015 h. Format: functional.
Series [27] can be described thus: Effect on Spi1 gene expression in 5XFAD mouse hippocampus at 1200 ppm administered as rodent chow starting from 1.5 months and measured after 7 months by RNA-Seq analysis (reference value: 2.582 to 3.674 RPKM). The settings on record: route po, time 5.5 months, 4015 h. Format: functional.
The nature of series [28]: Effect on Cst7 gene expression in wild type mouse hippocampus at 1200 ppm administered as rodent chow starting from 1.5 months and measured after 7 months by RNA-Seq analysis (reference value: 0.079 to 0.447 RPKM). Format: functional. The settings on record: route po, time 5.5 months, 4015 h.
Series [29] in a line: Effect on Ctsd gene expression in wild type mouse thalamus at 1200 ppm administered as rodent chow starting from 1.5 months and measured after 7 months by RNA-Seq analysis (reference value: 123.974 to 159.747 RPKM). Format: functional. Particulars: route po, time 5.5 months, 4015 h.
Series [30] is described as follows: Effect on Rnf217 gene expression in wildtype mouse hippocampus assessed as percent change in Reads Per kilo base per Million mapped reads at 1200 ppm administered as rodent chow starting from 1.5 months and measured after 7 months by RNA-Seq analysis (reference value: 92.169 to 103.245 %). The settings on record: route po, time 5.5 months, 4015 h. Format: functional.

Series [31] can be described thus: Effect on Nrg3 gene expression in wildtype mouse hippocampus assessed as percent change in Reads Per kilo base per Million mapped reads at 1200 ppm administered as rodent chow starting from 1.5 months and measured after 7 months by RNA-Seq analysis (reference value: 84.058 to 111.732 %). The settings on record: route po, time 5.5 months, 4015 h. Format: functional.

Series [32] can be described thus: Effect on Dync1i1 gene expression in wildtype mouse hippocampus assessed as percent change in Reads Per kilo base per Million mapped reads at 1200 ppm administered as rodent chow starting from 1.5 months and measured after 7 months by RNA-Seq analysis (reference value: 96.347 to 105.024 %). Format: functional. Particulars: route po, time 5.5 months, 4015 h.
Series [33] is described as follows: Prevention of Dync1i1 gene downregulation in 5XFAD mouse hippocampus assessed as percent change in Reads Per kilo base per Million mapped reads at 1200 ppm administered as rodent chow starting from 1.5 months and measured after 7 months by RNA-Seq analysis (reference value: 65.184 to 88.242 %). Format: functional. The settings on record: route po, time 5.5 months, 4015 h.

For series [34], the system named is Mus musculus. As to the kind of experiment: Prevention of Cacnb4 gene downregulation in 5XFAD mouse hippocampus at 1200 ppm administered as rodent chow starting from 1.5 months and measured after 7 months by Nanostring analysis. Particulars: route po, time 5.5 months. Format: functional, tissue-based.
For series [35], the system named is Mus musculus. Kind of series: Prevention of Dlgap1 gene downregulation in 5XFAD mouse hippocampus at 1200 ppm administered as rodent chow starting from 1.5 months and measured after 7 months by Nanostring analysis. The settings on record: route po, time 5.5 months. Format: functional, tissue-based.

Serine/threonine-protein kinase PAK 4, sequence (O96013 whole entry): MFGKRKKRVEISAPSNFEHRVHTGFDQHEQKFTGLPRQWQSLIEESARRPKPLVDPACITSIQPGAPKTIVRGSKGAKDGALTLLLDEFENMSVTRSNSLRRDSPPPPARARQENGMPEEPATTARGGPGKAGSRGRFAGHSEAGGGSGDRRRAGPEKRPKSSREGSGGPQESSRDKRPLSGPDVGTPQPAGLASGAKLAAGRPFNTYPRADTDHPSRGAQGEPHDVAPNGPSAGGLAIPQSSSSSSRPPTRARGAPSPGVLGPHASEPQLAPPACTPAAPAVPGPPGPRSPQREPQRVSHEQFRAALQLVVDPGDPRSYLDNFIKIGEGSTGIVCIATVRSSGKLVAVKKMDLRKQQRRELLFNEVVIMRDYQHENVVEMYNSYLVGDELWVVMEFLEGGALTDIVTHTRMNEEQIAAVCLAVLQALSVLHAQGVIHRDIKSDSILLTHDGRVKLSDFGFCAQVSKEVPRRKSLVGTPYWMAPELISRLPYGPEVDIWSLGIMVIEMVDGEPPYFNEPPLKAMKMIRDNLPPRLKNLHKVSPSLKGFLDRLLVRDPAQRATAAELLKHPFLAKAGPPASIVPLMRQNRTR

On to `FC(F)(F)c1ccc(CNc2ccc(Cc3c[nH]c4ncc(Cl)cc34)cn2)cn1` [PEXIDARTINIB], for which the concentration at 2555 h in [1] amounted to 139 µM.
For the compound `COc1ncc(F)cc1CNc1ccc(Cc2c[nH]c3ncc(C)cc23)c(F)n1` [PLX-5622], the IC50 in series [2], in series [3], in series [4], in series [5], in series [6] and in series [7] was greater than 1000 nM each time. The concentration for half-maximal inhibition (IC50) in series [8], in series [9], in series [10], in series [11], in [12] and in series [13] was greater than 1000 nM each time. Moreover, the 50% inhibitory concentration (IC50) in series [14], in series [15] and in series [16] was greater than 1000 nM throughout. Moreover, the Vd in series [17] came out at 1.2 L/kg. In series [18], the half-life (in general, the time needed for the level to fall by half in the phase considered) was 3.9 h. The highest concentration (Cmax) (as a rule, the highest concentration seen after dosing) in series [19] worked out at 26300 ng/mL. The Activity in series [20] was found to be 0; in [21], 0.03 meter/s; in [22] it was 0.07; in series [23], 622.98 um3; in series [24] it was 21.073%; in series [25], 0.179 RPKM. For the same compound, the Activity in series [26] came to 0 RPKM; in series [27], 0.292 RPKM; in series [28], 0 RPKM; in [29], 100.931 RPKM; in series [30], 69.868%; in series [31], 59.872%. Also, the Activity in [32] is recorded as 81.186%; in [33], 89.818%. The outcome in series [34] and in [35] was Active.
